Compound activity deposited in PubChem by several laboratories.
MC4R antagonist: human MC4R antagonism in cAMP assay; P32245; MC4R-expressing cells, MTII-stimulated cAMP, LANCE TR-FRET; inhibition, % at 6.5 µM; 360,000 tested, 0.48% active; AID 540295;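 active = inhibition above its plate's cutoff, the mean of tested wells on that plate plus 3 SD, cut at about 29% in these data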;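 note: 0% = Melanotan II alone and 100% = Melanotan II plus saturating MCL0020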
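Material – human MC4R-expressing U2OS cells · Repeats – no replicates · Detection – TR-FRET with Eu-cAMP and labeled anti-cAMP, 671 nm · Times – compound 30 min, challenge 1 h, detection 1 h · Compound – single nominal compound dose of 6.5 µM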
MC4R ag barr: activates human MC4R beta-arrestin recruitment. P32245. U2OS MC4R beta-arrestin complementation, luminescence; percent of melanotan II response, DMSO zero. activation, % at 8.9 µM. 360,000 tested, 0.98% active. AID 540308;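 active = activation above a per-plate cutoff, the mean activation of sample wells on that plate plus 3 SD, cut at about 8% in these data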
AI-2 QS modul: modulates the Vibrio harveyi AI-2 quorum sensing system; Vibrio harveyi JMH597 AI-2 luminescence/OD600 ratio, 9 h; hits give low values; strain lacks LuxN and CqsS sensors; 0 = neutral-control median; activity change, % at 7.5 µM; 300,000 tested, 0.4% active; AID 2094; in the data active = activity change below about -75%, passing the limit was not always enough; inconclusive = no clear call, values can overlap the other calls;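 note: luminescence divided by OD600 gain over 9 h not by final OD600 alone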
NTR1 ag: NTR1 (human) agonism. P30989. NTR1-U2OS beta-arrestin-GFP spot imaging, agonist mode. 330,000 tested, 0.17% active. activation, % at 20 µM;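 active = activation at or above 40% of the spot to cytoplasm intensity ratio, with at least 20 cells analyzed; inconclusive = wells under 20 cells, flagged as cytotoxic or low count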;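 note: 0% = DMSO without peptide and 100% = 100 nM NTR1 peptide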
MC4R barr conf: human MC4R beta-arrestin agonism confirmation. U2OS MC4R beta-arrestin recruitment, luminescence; scaled DMSO 0%, Melanotan II 100%. activation, % at 8.9 µM. 2,400 tested, 31% active. AID 602192. shares compounds with MC4R ag barr;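 active = mean activation across replicates above the hit cutoff set in the earlier primary screen, cut at about 8% in these data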
MOR-DOR barr ag: OPRM1-OPRD1 heterodimer agonism counter-screen | U2OS PathHunter beta-arrestin, beta-gal luminescence; percent of deltorphin B response, DMSO zero | activation, % at 9.2 µM | 2,400 tested, 5.8% active | shares compounds with MC4R ag barr;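 active = mean activation across replicates exceeds the hit threshold derived in the earlier primary screen, cut at about 18% in these data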;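 note: 100% = deltorphin B at 0.9 µM final and 0% = DMSO alone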
Target sequence (P35372 whole entry, looked up): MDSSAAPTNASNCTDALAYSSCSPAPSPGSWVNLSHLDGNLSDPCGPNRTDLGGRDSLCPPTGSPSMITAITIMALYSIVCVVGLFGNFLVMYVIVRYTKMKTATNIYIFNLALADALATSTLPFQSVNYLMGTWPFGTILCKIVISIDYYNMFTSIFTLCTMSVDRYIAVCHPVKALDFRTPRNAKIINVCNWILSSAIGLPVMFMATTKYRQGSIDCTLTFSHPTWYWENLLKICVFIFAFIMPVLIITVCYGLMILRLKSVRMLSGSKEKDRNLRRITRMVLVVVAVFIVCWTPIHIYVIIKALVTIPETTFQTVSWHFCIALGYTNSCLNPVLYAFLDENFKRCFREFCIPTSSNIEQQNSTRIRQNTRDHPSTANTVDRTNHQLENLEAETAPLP
Target sequence (P41143 whole entry, looked up): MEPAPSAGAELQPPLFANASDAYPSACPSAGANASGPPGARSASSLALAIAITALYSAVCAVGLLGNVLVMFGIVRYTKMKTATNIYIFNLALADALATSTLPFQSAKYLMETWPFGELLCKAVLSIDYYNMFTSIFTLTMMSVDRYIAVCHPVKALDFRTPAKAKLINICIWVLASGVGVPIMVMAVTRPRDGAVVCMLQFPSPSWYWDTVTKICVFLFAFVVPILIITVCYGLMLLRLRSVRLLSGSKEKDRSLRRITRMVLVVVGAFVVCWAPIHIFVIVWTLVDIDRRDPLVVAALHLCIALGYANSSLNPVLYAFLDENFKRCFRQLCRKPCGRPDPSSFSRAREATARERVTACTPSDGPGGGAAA
* = called active by the depositor; ? = inconclusive; · = no result shown. The list is not random: actives were taken first. Their share in the collection is about 1.8%.

SMILES	MC4R antagonist	MC4R ag barr	AI-2 QS modul	NTR1 ag	MC4R barr conf	MOR-DOR barr ag
Nc1c(C(=O)Nc2ccccc2Cl)nnn1-c1ccc2c(c1)OCCO2	9	16*	17	6	2	4
COc1ccc(N=Cc2c(O)[nH]c3ccccc23)cc1	3	-1	2	0	·	·
Oc1ccc(N2CCN(c3ncnc4sc(-c5ccccc5)cc34)CC2)cc1	4	48*	8	·	34*	12
COc1cc2c(cc1NC(=O)c1cccc([N+](=O)[O-])c1)oc1ccccc12	-23	22*	5	6	31*	47*
Cc1cccc(NC(=O)c2oc(=O)c3ccccc3c2-c2ccccc2)c1C	10	11*	-10	3	1	3
NC(Cc1ccc(Cl)cc1)c1csc(NC(=O)Nc2ccccc2-c2ccccc2)n1 (stereo not given)	13	19*	·	·	11*	9
COc1ccc(OCC(=O)Nc2cccc(-c3nc4ccccc4o3)c2)cc1	8	19*	10	7	5	4
O=C(COc1cccc([N+](=O)[O-])c1)NN1C(=O)c2ccccc2C1=O	-2	1	-1	0	·	·
COc1ccc(Cl)cc1-c1nc(SCC(=O)NCC2CCCO2)n[nH]1 (stereo not given)	-3	0	·	3	·	·
O=C(NC(c1ccc(Cl)cc1)c1ccccn1)C1CCN(CCOc2ccc(Cl)cc2Cl)CC1 (stereo not given)	8	18*	·	·	24*	15
Cc1ccc(-c2nnc(-c3ccc(NC(=O)Cc4cccs4)cc3)o2)cc1	-2	36*	10	4	22*	5
CCCCNS(=O)(=O)c1ccc(NS(=O)(=O)c2c(C)cc(C)cc2C)cc1	1	12*	8	10	7	4
COC(=O)c1sccc1NC(=O)Nc1ccc(Cl)c(Cl)c1	-1	13*	11	-1	3	6
CCCc1cc(=O)oc2cc(C)cc(OCC(=O)NCc3cccnc3)c12	5	-1	26	0	·	·
Cc1ccc(C(=O)Nc2ccc(C(=O)/C=C/c3cccs3)cc2)cc1	9	28*	16	0	2	6
Nc1cc(Cl)ccc1Nc1ccncc1	1	-1	30	·	·	·
O=C1N(Nc2ccccc2)C(c2ccc(Br)cc2)C12CCCCC2 (stereo not given)	-2	24*	19	7	10*	5
Cc1cc(C)cc(N(C(=O)c2csnn2)C(C(=O)NC2CCCCC2)c2ccccn2)c1 (stereo not given)	9	2	-3	3	·	·
O=C(O)Cn1cc(/C=C/[N+](=O)[O-])c2ccccc21	-5	-3	20	1	·	·
Cc1cccc(C)c1OCC(=O)OC/C(O)=C(\C#N)c1nc2ccccc2[nH]1	3	21*	19	5	5	8
COc1ccc(NC(=O)CN(C)C(=O)c2ccc(S(=O)(=O)Nc3ccccc3F)cc2)cc1	2	-1	36	0	·	·
Cc1ccc(C(=O)Nc2nc(C(N)C(C)C)cs2)cc1 (stereo not given)	-1	-1	·	·	·	·
O=C(C1CCN(S(=O)(=O)c2cccs2)CC1)N1CCCC(C(F)(F)F)C1 (stereo not given)	-2	-1	21	-1	·	·
CO/N=C(/CS(=O)Cc1ccc(Cl)cc1)c1ccc(Cl)cc1 (stereo not given)	11	14*	10	4	0	6
O=C1COc2ccc(C(=O)COC(=O)CCSc3ccc(Cl)cc3)cc2N1	6	19*	-1	2	4	8
SMILES	MC4R antagonist	MC4R ag barr	AI-2 QS modul	NTR1 ag	MC4R barr conf	MOR-DOR barr ag
COc1cccc(Nc2nc(C(N)Cc3ccc(C(F)(F)F)cc3)cs2)n1 (stereo not given)	-6	12*	·	·	5	11
S=c1[nH]nc(COc2ccc(Cl)cc2)n1C1CCCCC1	4	11*	15	5	1	7
O=C(Nc1ccccc1-c1ccccc1)c1ccc(=O)[nH]n1	0	-1	2	3	·	·
Cc1nn(-c2nc3ccccc3s2)c(N)c1Sc1ccc(F)cc1	0	15*	13	0	1	4
CCOc1ccc(NC(=O)COC(=O)c2ccc3c(c2)C(=O)N(CCc2ccccc2)C3=O)cc1	4	0	11	0	·	·
CCOC(=O)c1cc(C(=O)NC(C)c2ccccc2)c(=O)[nH]c1C (stereo not given)	11	1	-14	1	·	·
COC(=O)c1ccc2c(=O)n(Cc3ccc(C(=O)NCCCN4CCC(C)CC4)cc3)c(=S)[nH]c2c1	4	2	9	-1	·	·
COc1cccc(/C=C2\SC(=S)N(CCC(=O)NCCc3ccc(O)cc3)C2=O)c1	15	35*	54	12	-3	3
CCOC(=O)c1ccc(NC(=O)CSc2nnc(COc3ccccc3)n2C)cc1	-3	11*	33	2	0	7
CCOC(=O)C1=C(COC(=O)CSc2ccc(C)cc2C)NC(=O)NC1C (stereo not given)	2	-1	·	0	·	·
CCOc1cc(C(=O)Nc2ccc3c(c2)OCO3)ccc1OCCOc1ccccc1Cl	1	10*	29	0	12*	6
Cc1c(NC(=O)CSCc2ccco2)c(=O)n(-c2ccccc2)n1C	14	-1	·	1	·	·
Cc1ccc(NC(=O)CCCN2C(=O)c3cccc4cccc(c34)C2=O)cc1	-1	6	8	5	·	·
C=CCN1C(=O)C(Cc2ccc(OC)cc2)S/C1=N/N=C/c1ccco1 (stereo not given)	-1	0	0	2	·	·
O=C(CCc1ccccc1)NC(NC(=S)Nc1ccc(Br)cc1)C(Cl)(Cl)Cl (stereo not given)	21	13*	10	2	5	6
Cc1ccccc1N(C(=O)Cc1c[nH]c2ccccc12)C(C(=O)NC1CCCCC1)c1ccco1 (stereo not given)	-5	21*	11	0	6	11
Cc1cc(C)cc(Oc2coc3cc(O)ccc3c2=O)c1	8	-1	-13	1	·	·
O=C(NCC1OCCc2ccccc21)c1ccc(NC(=O)c2ccc(Cl)cc2Cl)cc1 (stereo not given)	-8	15*	12	13	2	2
Cc1cc(N2CCN(c3nc(-c4ccc([N+](=O)[O-])cc4)cs3)CC2)c2ccccc2n1	12	19*	8	2	11*	7
Cc1ccnc(NS(=O)(=O)c2ccc(NS(=O)(=O)c3cc(Cl)ccc3Cl)cc2)n1	0	-1	30	-1	·	·
CC1(C)C[C@H](O)[C@]2(CO)CC[C@]3(C)C(=CCC4[C@@]5(C)CC[C@H](O)C(C)(C)C5CC[C@]43C)[C@@H]2C1 (stereo not given in full)	2	-1	·	3	·	·
Cc1ccc(S(=O)(=O)Nc2cc(=O)[nH]c(SCc3ccc(Cl)cc3)n2)cc1	9	19*	·	·	7	2
